Laboratory results taken from ChEMBL document CHEMBL1126988, “Quinolone antibacterials containing the new 7-[3-(1-aminoethyl)-1- pyrrolidinyl] side chain: the effects of the 1-aminoethyl moiety and its stereochemical configurations on potency and in vivo efficacy” (J Med Chem, 1993).
Values after ≈ are worked out from the molar mass of the structure shown.

Tests used:
[1] = tested on: Enterobacter cloacae; assay: Minimum inhibitory concentration in vitro against Enterobacter cloacae MA 2646; type: functional
[2] = tested on: Klebsiella pneumoniae; assay: Minimum inhibitory concentration was evaluated in vitro against Klebsiella pneumoniae MGH2; type: functional
In short: (§1)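 Standard microtitration broth assay against a panel of 10 Gram-positive and Gram-negative organisms. MIC read in µg/mL and averaged over multiple experiments.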

[3] = tested on: Streptococcus pyogenes; assay: Compounds were evaluated in vivo for antibacterial activity for mouse protection against Streptococcus pyogenes C 203 after oral administration; type: functional; details: for ED50: Streptococcus pyogenes, C 203, po, read-out: PD50
[4] = tested on: Enterococcus faecalis; assay: Minimum inhibitory concentration was evaluated in vitro against Enterococcus faecalis MGH-2; type: functional; in short: as §1
[5] = biological target: DNA gyrase (Escherichia coli, UniProt P0AES4+P0AES6); assay: Inhibition against DNA gyrase; type: protein-complex assay
[6] = tested on: Staphylococcus aureus; assay: Minimum inhibitory concentration was evaluated in vitro against Staphylococcus aureus H 228; type: functional; in short: as §1
[7] = tested on: Streptococcus pyogenes; assay: Antibacterial activity measured as mouse protection against Streptococcus pyogenes C 203 after subcutaneous administration; type: functional; details: for ED50: Streptococcus pyogenes, C 203, sc, read-out: PD50
[8] = tested on: Escherichia coli; assay: Antibacterial activity against Escherichia coli Vogel after subcutaneous administration in mouse; type: functional; details: Escherichia coli, sc; read-out: PD50
[9] = tested on: Pseudomonas aeruginosa; assay: Minimum inhibitory concentration was evaluated in vitro against Pseudomonas aeruginosa UI-18; type: functional; in short: as §1
[10] = tested on: Providencia rettgeri; assay: Minimum inhibitory concentration was evaluated in vitro against Providencia rettgeri M1771; type: functional; in short: as §1
[11] = tested on: Escherichia coli; assay: Antibacterial activity in vitro against Escherichia coli Vogel; type: functional; in short: as §1
[12] = tested on: Streptococcus pneumoniae; assay: Minimum inhibitory concentration was evaluated in vitro against Streptococcus pneumoniae SV-1; type: functional; in short: as §1
[13] = tested on: Staphylococcus aureus; assay: Minimum inhibitory concentration was evaluated in vitro against Staphylococcus aureus UC 76; type: functional; in short: as §1
[14] = tested on: Escherichia coli; assay: Antibacterial activity against Escherichia coli Vogel after oral administration in mouse; type: functional; details: Escherichia coli, po; read-out: PD50
[15] = tested on: Streptococcus pyogenes; assay: Minimum inhibitory concentration was evaluated in vitro against Streptococcus pyogenes C 203; type: functional; in short: as §1
[16] = species: Mus musculus; assay: Compounds were evaluated for phototoxicity no-effect dose in mouse; type: functional
In short: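 Depilated female CD-1 mice, five per dose plus controls. Animals are dosed orally and then exposed daily to UV-A (320–400 nm) for 3 h, for up to 4 days or until a definite positive response. Redness or erythema relative to controls, read 24 h after irradiation, counts as positive. Reported as the highest dose with no effect (mg/kg).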

[17] = Clonogenic cytotoxicity against hamster V-79 cells; type: functional, Cricetulus griseus, V79
In short: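 Chinese hamster V-79 cells grown overnight, then drug-treated for 3 h at 37 °C. Medium is replaced with fresh medium and cells are incubated 5 days to allow colony formation. IC50 (µg/mL) is the concentration inhibiting colony formation by 50% relative to control.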

[18] = Enterobacter cloacae, read-out: MIC
[19] = Klebsiella pneumoniae, read-out: MIC
[20] = Enterococcus faecalis, read-out: MIC
[21] = Staphylococcus aureus, read-out: MIC
[22] = Pseudomonas aeruginosa, read-out: MIC
[23] = Providencia rettgeri, read-out: MIC
[24] = Escherichia coli, read-out: MIC
[25] = Streptococcus pneumoniae, read-out: MIC
[26] = Streptococcus pyogenes, read-out: MIC

| Structure (SMILES) | MIC [1, 18] [mg/L] | MIC [2, 19] [mg/L] | ED50 [3] [mg/kg] | MIC [4, 20] [mg/L] | IC50 [5] [µM] | MIC [6, 21] [mg/L] | ED50 [7] [mg/kg] | ED50 [8] [mg/kg] | MIC [9, 22] [mg/L] | MIC [10, 23] [mg/L] | MIC [11, 24] [mg/L] | MIC [12, 25] [mg/L] | MIC [13, 21] [mg/L] | ED50 [14] [mg/kg] | MIC [15, 26] [mg/L] | Dose [16] [mg/kg] | Cytotoxicity [17] [µg/mL] | also measured |
| --- | --- | --- | --- | --- | --- | --- | --- | --- | --- | --- | --- | --- | --- | --- | --- | --- | --- | --- |
| CCN[C@H](C)[C@H]1CCN(c2c(F)cc3c(=O)c(C(=O)O)cn(C4CC4)c3c2C(F)(F)F)C1 (racemic) | 0.4 (≈ 0.878 µM) | 1.6 (≈ 3.51 µM) | 0.7 | 0.1 (≈ 0.22 µM) | 1.93 | 0.05 (≈ 0.11 µM) | 0.5 | 3 | 6.3 (≈ 13.8 µM) | 1.6 (≈ 3.51 µM) | 0.8 (≈ 1.76 µM) | 0.013 (≈ 0.0285 µM) | 0.013 (≈ 0.0285 µM) | 5 | 0.025 (≈ 0.0549 µM) | – | – | – |
| C[C@@H](N)[C@@H]1CCN(c2cc3c(cc2F)c(=O)c(C(=O)O)cn3C2CC2)C1 | 0.2 (≈ 0.556 µM) | 0.4 (≈ 1.11 µM) | > 100 | 0.1 (≈ 0.278 µM) | 2.09 | 0.2 (≈ 0.556 µM) | 2 | – | 1.6 (≈ 4.45 µM) | 0.8 (≈ 2.23 µM) | 0.1 (≈ 0.278 µM) | 0.025 (≈ 0.0696 µM) | 0.05 (≈ 0.139 µM) | – | 0.025 (≈ 0.0696 µM) | – | – | – |
| C[C@H](N)[C@H]1CCN(c2cc3c(cc2F)c(=O)c(C(=O)O)cn3C2CC2)C1 | 0.2 (≈ 0.556 µM) | 0.4 (≈ 1.11 µM) | > 100 | 0.4 (≈ 1.11 µM) | 20.9 | 0.8 (≈ 2.23 µM) | 12 | – | 1.6 (≈ 4.45 µM) | 0.8 (≈ 2.23 µM) | 0.2 (≈ 0.556 µM) | 0.2 (≈ 0.556 µM) | 0.1 (≈ 0.278 µM) | – | 0.1 (≈ 0.278 µM) | – | – | – |
| NCC1CCN(c2nc3c(cc2F)c(=O)c(C(=O)O)cn3C2CC2)C1 (stereo not given) | 0.1 (≈ 0.289 µM) | 0.1 (≈ 0.289 µM) | 39 | 0.025 (≈ 0.0722 µM) | 2.17 | 0.1 (≈ 0.289 µM) | 4 | 1 | 0.2 (≈ 0.577 µM) | 0.4 (≈ 1.15 µM) | 0.05 (≈ 0.144 µM) | 0.1 (≈ 0.289 µM) | 0.003 (≈ 0.00866 µM) | 17 | 0.025 (≈ 0.0722 µM) | – | – | – |
| COc1c(N2CC[C@H]([C@@H](C)N)C2)c(F)cc2c(=O)c(C(=O)O)cn(C3CC3)c12 (racemic) | 0.05 (≈ 0.128 µM) | 0.05 (≈ 0.128 µM) | 1 | 0.006 (≈ 0.0154 µM) | – | 0.006 (≈ 0.0154 µM) | 0.3 | 1 | 0.4 (≈ 1.03 µM) | 0.05 (≈ 0.128 µM) | 0.025 (≈ 0.0642 µM) | 0.003 (≈ 0.0077 µM) | 0.003 (≈ 0.0077 µM) | 4 | 0.003 (≈ 0.0077 µM) | >100 | <7.8 | – |
| C[C@H](N)[C@H]1CCN(c2nc3c(cc2F)c(=O)c(C(=O)O)cn3C2CC2)C1 | 0.05 (≈ 0.139 µM) | 0.2 (≈ 0.555 µM) | 28 | 0.1 (≈ 0.277 µM) | 6.94 | 0.2 (≈ 0.555 µM) | 10 | – | 1.6 (≈ 4.44 µM) | 0.4 (≈ 1.11 µM) | 0.05 (≈ 0.139 µM) | 0.05 (≈ 0.139 µM) | 0.025 (≈ 0.0694 µM) | – | 0.05 (≈ 0.139 µM) | – | – | – |
| CCn1cc(C(=O)O)c(=O)c2cc(F)c(N3CC[C@H]([C@@H](C)N)C3)c(F)c21 (mixture of isomers) | 0.05 | 0.1 | 1 | 0.013 | – | 0.025 | 0.4 | 1 | 0.8 | 0.2 | 0.05 | 0.003 | 0.006 | 3 | 0.003 | <10 | 9.8 | – |
| CCN[C@@H](C)[C@@H]1CCN(c2nc3c(cc2F)c(=O)c(C(=O)O)cn3C2CC2)C1 (racemic) | 0.1 (≈ 0.257 µM) | 0.2 (≈ 0.515 µM) | – | – | – | 0.1 (≈ 0.257 µM) | – | 1 | 1.6 (≈ 4.12 µM) | 0.8 (≈ 2.06 µM) | 0.1 (≈ 0.257 µM) | – | – | 2 | – | <30 | 130 | PD50 [3]: 2 mg/kg; MIC [4]: 0.05 mg/L (≈ 0.129 µM); PD50 [7]: 2 mg/kg; MIC [12]: 0.025 mg/L (≈ 0.0644 µM); MIC [13]: 0.025 mg/L (≈ 0.0644 µM); MIC [15]: 0.05 mg/L (≈ 0.129 µM) |
| C[C@@H](N)[C@H]1CCN(c2cc3c(cc2F)c(=O)c(C(=O)O)cn3C2CC2)C1 | – | – | – | – | 20.9 | – | – | – | – | – | – | – | – | – | – | – | – | MIC [1]: 0.2 mg/L (≈ 0.556 µM); MIC [2]: 0.4 mg/L (≈ 1.11 µM); PD50 [3]: >100 mg/kg; MIC [4]: 0.2 mg/L (≈ 0.556 µM); MIC [6]: 0.4 mg/L (≈ 1.11 µM); PD50 [7]: 3 mg/kg; MIC [9]: 1.6 mg/L (≈ 4.45 µM); MIC [10]: 0.8 mg/L (≈ 2.23 µM); MIC [11]: 0.2 mg/L (≈ 0.556 µM); MIC [12]: 0.1 mg/L (≈ 0.278 µM); MIC [13]: 0.05 mg/L (≈ 0.139 µM); MIC [15]: 0.1 mg/L (≈ 0.278 µM) |
